Data on five molecules can be found in ChEMBL document CHEMBL1817652, “Synthesis and mechanistic studies of a mitomycin dimer containing an eight-membered cyclic disulfide” (Bioorg Med Chem, 2011).

Data set [1] concerns Nucleic Acid. Nature of the data set: Binding affinity to Escherichia coli pBR322 assessed as DNA interstand cross link at 0.05 to 0.25 mM after 2 hrs by agarose gel electrophoresis in presence of 5 equiv of Et3P. Type of data set: nucleic-acid assay. The method in brief: (§1)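 EcoRI-linearized pBR322 plasmid DNA, deaerated with N2 for 15 min. Mitomycin (0.1–0.2 mM final, from 5 mM DMSO stock) and nucleophile (Et3P, L-DTT or GSH, 5 equiv, 0.5 mM final) added, then incubated 2 h at room temperature. Concentration scan with Et3P over […]. DNA extracted with phenol/chloroform and ethanol-precipitated, run on denaturing 1.2% alkaline agarose gel (40 mM NaOH, 1 mM EDTA), neutralised, stained, bands quantified.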

A short description of data set [2]: Stability of the compound measured after 5 days by HPLC and TLC method. Type of data set: physicochemical. Conditions: read-out: Stability. The method in brief:
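Mitomycin at 0.03 mM final in buffered methanolic solution (0.1 M Tris-HCl, effective 'pH' 7.4), 25 °C, […]. Followed by UV–vis (200–600 nm) at ~373 nm. Runs in duplicate and averaged. HPLC and TLC analysis at the end.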

Data set [3] is described as follows: Stability of the compound at 10 Equiv of L-ditiothreitol after 3 days by HPLC and TLC method. Type of data set: physicochemical. The settings on record: read-out: Stability. The method in brief: (§2)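 Mitomycin at 0.03 mM final in buffered methanolic solution (0.1 M Tris-HCl, effective 'pH' 7.4), 25 °C, with added nucleophile (final 0.06–1.5 mM). Followed by UV–vis (200–600 nm) at ~373 nm, with mitosene products at ~313 nm, for more than two half-lives. Runs in duplicate and averaged. End-point 'pH' checked, mixtures analysed by HPLC and TLC against authentic samples.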

A short description of data set [4]: Stability of the compound at 20 Equiv L-ditiothreitol measured after 3 days by HPLC and TLC method. Type of data set: physicochemical. Conditions: read-out: Stability. In a few lines:
as §2

The nature of data set [5]: Stability of the compound at 20 Equiv of glutathione measured after 3 days by HPLC and TLC method. Type of data set: physicochemical. Conditions: read-out: Stability. The method in brief: as §2
A short description of data set [6]: Stability of the compound at 2 Equiv of Et3P measured after 5 days by HPLC and TLC method. Type of data set: physicochemical. Conditions: read-out: Stability. The method in brief: as §2
Data set [7] can be described thus: Activation of the compound assessed as half life at 5 Equiv of Et3P by HPLC and TLC method. Type of data set: physicochemical. In a few lines: as §2
Data set [8] is described as follows: Activation of the compound assessed as half life at 10 Equiv of Et3P by HPLC and TLC method. Type of data set: physicochemical. In a few lines: as §2
A short description of data set [9]: Activation of the compound assessed as half life at 20 Equiv of Et3P by HPLC and TLC method. Type of data set: physicochemical. The method in brief:
as §2

The nature of data set [10]: Activation of the compound assessed as half life at 50 Equiv of Et3P by HPLC and TLC method. Type of data set: physicochemical. The method in brief:
as §2

The subject of data set [11] is Nucleic Acid. Nature of the data set: Binding affinity to Escherichia coli pBR322 assessed as DNA interstand cross link at 0.1 mM after 2 hrs by agarose gel electrophoresis in presence of 5 equiv of Et3P. Type of data set: nucleic-acid assay. The method in brief: as §1
Data set [12] concerns Nucleic Acid. The experiment in a line: Binding affinity to Escherichia coli pBR322 assessed as DNA interstand cross link at 0.1 mM after 2 hrs by agarose gel electrophoresis in presence of 5 equiv of L-ditiothreitol. Type of data set: nucleic-acid assay. In a few lines: as §1
In data set [13] the test system is Nucleic Acid. Nature of the data set: Binding affinity to Escherichia coli pBR322 assessed as DNA interstand cross link at 0.1 mM after 2 hrs by agarose gel electrophoresis in presence of 5 equiv glutathione. Type of data set: nucleic-acid assay. The method in brief: as §1
In data set [14] the test system is Nucleic Acid. Nature of the data set: Binding affinity to Escherichia coli pBR322 assessed as DNA interstand cross link at 0.2 mM after 2 hrs by agarose gel electrophoresis in presence of 5 equiv of Et3P. Type of data set: nucleic-acid assay. The method in brief:
(§3)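 EcoRI-linearized pBR322 plasmid DNA, N2-deaerated 15 min, mitomycin added from DMSO stock (final 0.1–0.2 mM) with nucleophile (GSH, Et3P or L-DTT, 5 equiv) from DMSO stock; incubated room temperature 2 h. DNA phenol/CHCl3-extracted, EtOH-precipitated, resuspended in 10 mM Tris/1 mM EDTA pH 8.0. Run on denaturing 1.2% alkaline agarose gel (40 mM NaOH, 1 mM EDTA), neutralized, stained, bands quantified.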

For data set [15], the system named is Nucleic Acid. Nature of the data set: Binding affinity to Escherichia coli pBR322 assessed as DNA interstand cross link at 0.2 mM after 2 hrs by agarose gel electrophoresis in presence of 5 equiv of L-ditiothreitol. Type of data set: nucleic-acid assay. The method in brief: as §3
In data set [16] the test system is Nucleic Acid. The experiment in a line: Binding affinity to Escherichia coli pBR322 assessed as DNA interstand cross link at 0.2 mM after 2 hrs by agarose gel electrophoresis in presence of 5 equiv glutathione. Type of data set: nucleic-acid assay. In a few lines:
as §3

Data set [17] in a line: Stability of the compound at 50 Equiv of Et3P after 3 days by HPLC and TLC method. Type of data set: physicochemical. The settings on record: read-out: Stability. In a few lines:
as §2

Data set [18] in a line: Stability of the compound at 20 Equiv of Et3P after 3 days by HPLC and TLC method. Type of data set: physicochemical. Conditions: read-out: Stability. The method in brief:
as §2

The nature of data set [19]: Stability of the compound at 10 Equiv of Et3P after 3 days by HPLC and TLC method. The settings on record: read-out: Stability. Type of data set: physicochemical. The method in brief: as §2
A short description of data set [20]: Stability of the compound at 10 Equiv of L-ditiothreitol after 5 days by HPLC and TLC method. The settings on record: read-out: Stability. Type of data set: physicochemical. In a few lines: as §2
Data set [21] in a line: Stability of the compound at 20 Equiv of L-ditiothreitol after 5 days by HPLC and TLC method. Type of data set: physicochemical. The settings on record: read-out: Stability. The method in brief:
as §2

Data set [22] relates to Nucleic Acid. The experiment in a line: Binding affinity to Escherichia coli pBR322 assessed as DNA interstand cross link at 0.5 mM after 6 mins by agarose gel electrophoresis in presence of 20 equiv of Et3P. Type of data set: nucleic-acid assay.
Data set [23] is described as follows: Activation of the compound assessed as half life at 40 Equiv of Et3P by HPLC and TLC method. Type of data set: physicochemical. In a few lines:
as §2

Calls of active or inactive are those of the source.

As a reminder, the half-life is the time needed for the level to fall by half in the phase considered.

In the case of `CO[C@@]12[C@H](COC(N)=O)C3=C(C(=O)C(C)=C(NCC4CCCCC(CNC5=C(C)C(=O)C6=C(C5=O)[C@@H](COC(N)=O)[C@@]5(OC)[C@H]7N[C@H]7CN65)SS4)C3=O)N1C[C@@H]1N[C@@H]12` (mixture of isomers), the result in the data set on Nucleic Acid [1] was Active. For the same molecule, the remaining at 120 h in data set [2] and in [6] was less than 10% each time. For the same molecule, the remaining at 72 h in data set [3], in data set [4] and in data set [5] was less than 10% each time. The half-life was 5.52 h in [7], 1.92 h in data set [8], 1.2 h in data set [9] and 0.48 h in data set [10]. The Activity amounted to 94% in the data set on Nucleic Acid [11], 95% in the data set with Nucleic Acid [12] and 21% in the data set on Nucleic Acid [13].

Regarding `CO[C@@]12[C@H](COC(N)=O)C3=C(C(=O)C(C)=C(NC[C@H]4CC[C@@H](CNC5=C(C)C(=O)C6=C(C5=O)[C@@H](COC(N)=O)[C@@]5(OC)[C@H]7N[C@H]7CN65)SS4)C3=O)N1C[C@@H]1N[C@@H]12`, the half-life was 6.24 h in [8] and 3.12 h in [9]. The Activity was found to be 83% with Nucleic Acid [11] and 77% in the data set with Nucleic Acid [12].

On to `CO[C@@]12[C@H](COC(N)=O)C3=C(C(=O)C(C)=C(N)C3=O)N1C[C@@H]1N[C@@H]12`, for which the Activity amounted to 3% with Nucleic Acid [14], 2% in the data set on Nucleic Acid [15] and 2% in the data set with Nucleic Acid [16].

As for `CO[C@@]12[C@H](COC(N)=O)C3=C(C(=O)C(C)=C(NCC(O)CCCCC(O)CNC4=C(C)C(=O)C5=C(C4=O)[C@@H](COC(N)=O)[C@@]4(OC)[C@H]6N[C@H]6CN54)C3=O)N1C[C@@H]1N[C@@H]12` (mixture of isomers), the remaining at 72 h in data set [17], in data set [18], in data set [19] and in data set [5] was less than 10% in each case. The remaining at 120 h in data set [2], in [20] and in [21] was less than 10% throughout. Moreover, the Activity in the data set on Nucleic Acid [11] came out at 4%; with Nucleic Acid [12], 6%; with Nucleic Acid [13], 7%.

In the case of `CO[C@@]12[C@H](OC(N)=O)C3=C(C(=O)C(C)=C(NCC4CCCCC(CNC5=C(C)C(=O)C6=C(C5=O)[C@@H](OC(N)=O)[C@@]5(OC)[C@H]7N[C@H]7CN65)SSC(CNC5=C(C)C(=O)C6=C(C5=O)[C@@H](OC(N)=O)[C@@]5(OC)[C@H]7N[C@H]7CN65)CCCCC(CNC5=C(C)C(=O)C6=C(C5=O)[C@@H](OC(N)=O)[C@@]5(OC)[C@H]7N[C@H]7CN65)SS4)C3=O)N1C[C@@H]1N[C@@H]12` (stereo partly drawn), the half-life in data set [9] was 1.99 h; in [23], 1.01 h. Moreover, the Activity with Nucleic Acid [22] is 35%.
